Active and inactive are the calls of the source. No cut-off for these calls is given here.
How the values were obtained:
[1] = test system: Staphylococcus epidermidis; assay: Antibacterial activity against penicillin-resistant Staphylococcus epidermidis clinical isolates incubated for 24 hrs by tube-dilution method; assay type: functional
Bacillus subtilis [2] = assay: Potency index, ratio of MIC for ciprofloxaxin to MIC for test compound against penicillin-susceptible Bacillus subtilis ATCC 9372 incubated for 24 hrs by tube-dilution method; assay type: functional
Staphylococcus aureus [3] = assay: Antibacterial activity against penicillin-resistant Staphylococcus aureus clinical isolates incubated for 24 hrs by tube-dilution method; assay type: functional
Staphylococcus aureus [4] = assay: Antibacterial activity against penicillin-susceptible Staphylococcus aureus ATCC 25923 incubated for 24 hrs by tube-dilution method; assay type: functional; conditions: ATCC 25923, 24 h
Procedure, shortened: (§1)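 MIC by tube dilution per NCCLS; B. subtilis ATCC9372, E. coli ATCC25922, P. aeruginosa ATCC27853 and S. aureus ATCC25923 are penicillin-susceptible strains.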

Bacillus subtilis [5] = assay: Inhibition of FtsZ in penicillin-susceptible Bacillus subtilis ATCC 9372 assessed as lowest drug concentration causing inhibition of cell division incubated for 5 hrs by phase-contrast light microscopy
Procedure, shortened: (§2)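 Cell division inhibition judged from bacterial cell morphology under phase-contrast light microscopy, scored as lowest concentration altering division; penicillin-susceptible strains B. subtilis ATCC9372, E. coli ATCC25922, P. aeruginosa ATCC27853, S. aureus ATCC25923.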

Pseudomonas aeruginosa [6] = assay: Inhibition of FtsZ in penicillin-susceptible Pseudomonas aeruginosa ATCC 27853 assessed as lowest drug concentration causing inhibition of cell division incubated for 5 hrs by phase-contrast light microscopy; procedure, shortened: as §2
Escherichia coli [7] = assay: Antibacterial activity against penicillin-susceptible Escherichia coli ATCC 25922 incubated for 24 hrs by tube-dilution method; assay type: functional; conditions: ATCC 25922, 24 h; procedure, shortened: as §1
Streptococcus pyogenes [8] = assay: Antibacterial activity against penicillin-resistant Streptococcus pyogenes clinical isolates incubated for 24 hrs by tube-dilution method; assay type: functional
Bacillus subtilis [9] = assay: Potency index, ratio of MIC for curcumin to MIC for test compound against penicillin-susceptible Bacillus subtilis ATCC 9372 incubated for 24 hrs by tube-dilution method; assay type: functional
Streptococcus pyogenes [10] = assay: Potency index, ratio of MIC for sanguinarine to MIC for test compound against penicillin-susceptible Streptococcus pyogenes clinical isolates incubated for 24 hrs by tube-dilution method; assay type: functional
Staphylococcus aureus [11] = assay: Antibacterial activity against […] Staphylococcus aureus ATCC 29213 incubated for 24 hrs by tube-dilution method; assay type: functional; conditions: ATCC 29213, 24 h
Procedure, shortened: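 Broth tube-dilution MIC run as NCCLS recommends, against the […] S. aureus strain ATCC29213.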

Bacillus subtilis [12] = assay: Potency index, ratio of MIC for sanguinarine to MIC for test compound against penicillin-susceptible Bacillus subtilis ATCC 9372 incubated for 24 hrs by tube-dilution method; assay type: functional
Sus scrofa [13] = organism: Sus scrofa; assay: Induction of porcine tubulin polymerisation at 2 times MIC for penicillin-resistant Staphylococcus aureus by fluorescence microscopy
Procedure, shortened: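 Polymerisation of mammalian tubulin measured with a commercial tubulin assay kit, read by fluorescence of the kit reporter, with paclitaxel as the positive control for enhanced polymerisation.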

Staphylococcus aureus [14] = assay: Inhibition of FtsZ in penicillin-susceptible Staphylococcus aureus ATCC 25923 assessed as lowest drug concentration causing inhibition of cell division incubated for 5 hrs by phase-contrast light microscopy; procedure, shortened: as §2
Bacillus subtilis [15] = assay: Antibacterial activity against penicillin-susceptible Bacillus subtilis ATCC 9372 incubated for 24 hrs by tube-dilution method; assay type: functional; conditions: ATCC 9372, 24 h; procedure, shortened: as §1
Pseudomonas aeruginosa [16] = assay: Antibacterial activity against penicillin-susceptible Pseudomonas aeruginosa ATCC 27853 incubated for 24 hrs by tube-dilution method; assay type: functional; conditions: ATCC 27853, 24 h; procedure, shortened: as §1
Streptococcus pyogenes [17] = assay: Potency index, ratio of MIC for oxacillin sodium to MIC for test compound against penicillin-susceptible Streptococcus pyogenes clinical isolates incubated for 24 hrs by tube-dilution method; assay type: functional
Bacillus subtilis [18] = assay: Potency index, ratio of MIC for oxacillin sodium to MIC for test compound against penicillin-susceptible Bacillus subtilis ATCC 9372 incubated for 24 hrs by tube-dilution method; assay type: functional
Streptococcus pyogenes [19] = assay: Antibacterial activity against penicillin-susceptible Streptococcus pyogenes clinical isolates incubated for 24 hrs by tube-dilution method; assay type: functional
Escherichia coli [20] = assay: Inhibition of FtsZ in penicillin-susceptible Escherichia coli ATCC 25922 assessed as lowest drug concentration causing inhibition of cell division incubated for 5 hrs by phase-contrast light microscopy; procedure, shortened: as §2
Sus scrofa [21] = organism: Sus scrofa; assay: Inhibition of porcine tubulin polymerisation at 32 ug/ml by fluorescence microscopy
Procedure, shortened: (§3)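 Polymerisation of mammalian tubulin followed with a commercial tubulin assay kit using a fluorescent reporter; compounds tested at 32 µg/mL or 256 µg/mL, paclitaxel as positive control.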

Staphylococcus aureus [22] = assay: Potency index, ratio of MIC for curcumin to MIC for test compound against […] Staphylococcus aureus ATCC 29213 incubated for 24 hrs by tube-dilution method; assay type: functional
Staphylococcus aureus [23] = assay: Potency index, ratio of MIC for oxacillin sodium to MIC for test compound against […] Staphylococcus aureus ATCC 29213 incubated for 24 hrs by tube-dilution method; assay type: functional
Sus scrofa [24] = organism: Sus scrofa; assay: Inhibition of porcine tubulin polymerisation at 256 ug/ml by fluorescence microscopy; procedure, shortened: as §3

Structure (SMILES) | MIC [1] [µg/mL] | MIC (Staphylococcus aureus [3]) [µg/mL] | MIC (Staphylococcus aureus [4]) [µg/mL] | MIC (Bacillus subtilis [5]) [µg/mL] | MIC (Pseudomonas aeruginosa [6]) [µg/mL] | MIC (Escherichia coli [7]) [µg/mL] | MIC (Streptococcus pyogenes [8]) [µg/mL] | MIC (Staphylococcus aureus [11]) [µg/mL] | Activity (Sus scrofa [13]) | MIC (Staphylococcus aureus [14]) [µg/mL] | MIC (Bacillus subtilis [15]) [µg/mL] | MIC (Pseudomonas aeruginosa [16]) [µg/mL] | MIC (Streptococcus pyogenes [19]) [µg/mL] | MIC (Escherichia coli [20]) [µg/mL] | other results
CC(C)c1cccc2c3ccccc3c[n+](C)c12.[Cl-] | 64 | 16 | 8 | 4 | > 128 | > 128 | 8 | 64 | inactive | 8 | 4 | > 128 | 4 | > 128 | Ratio (Bacillus subtilis [2]): 2; Ratio (Bacillus subtilis [9]): 8; Ratio (Streptococcus pyogenes [10]): 2; Ratio (Bacillus subtilis [12]): 2; Ratio (Streptococcus pyogenes [17]): 4; Ratio (Bacillus subtilis [18]): 2; inhibition (Sus scrofa [21]): Active
CSc1cccc2c3ccccc3c[n+](C)c12.[Cl-] | > 128 | 8 | 16 | 8 | > 128 | > 128 | 8 | 16 | inactive | 16 | 8 | > 128 | 8 | 128 | Ratio (Staphylococcus aureus [22]): 8; Ratio (Staphylococcus aureus [23]): 8
C[n+]1cc2ccccc2c2cc(OC(F)(F)F)ccc21.[Cl-] | 128 | 128 | 128 | 64 | > 128 | > 128 | 128 | > 128 | inactive | 128 | 128 | > 128 | 128 | > 128 | inhibition (Sus scrofa [24]): Active

— ChEMBL document CHEMBL4052686, “Synthesis and antibacterial activity of 5-methylphenanthridium derivatives as FtsZ inhibitors” (2017)
